In ChEMBL document CHEMBL3217723, “Optimizing PK properties of cyclic peptides: the effect of side chain substitutions on permeability and clearance()” (Medchemcomm, 2012):
Where a SMILES comes first, the peptide text is derived from it. [ ]: non-standard residue; d: D form. The star is where a group is joined. NMeAbu(4-morpholino) = CN[C@@H](CCN1CCOCC1)C(=O)O; NMeY = CN[C@@H](Cc1ccc(O)cc1)C(=O)O; NMeCha = CN[C@@H](CC1CCCCC1)C(=O)O; NMeF = CN[C@@H](Cc1ccccc1)C(=O)O; NMeI = CC[C@H](C)[C@H](NC)C(=O)O; NMeD = CN[C@@H](CC(=O)O)C(=O)O; dNMeL = CN[C@H](CC(C)C)C(=O)O; Morpholide = C1CN(*)CCO1; NMeA = CN[C@@H](C)C(=O)O; Piperidide = C1CCN(*)CC1

Assays:
[1] = Intrinsic clearance in human liver microsomes by LC-MS/MS analysis; format: ADME; conditions: read-out: CLH
Method in brief: (§1)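 Compound at 1 µM with liver microsomes (CYP 0.25 µM) in 0.1 M potassium phosphate, pH 7.4, at 37 °C. Final solvent was 0.975% acetonitrile and 0.025% DMSO. Mix prewarmed 5 min, then started with 1.3 mM NADPH; no-NADPH controls were run. Sampled at 0–60 min into acetonitrile and followed by LC-MS/MS for substrate loss. T1/2 was scaled to CLint by the well-stirred model.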

[2] = Lipophilicity, log D of the compound at pH 7.4 by shake-flask method; format: physicochemical; conditions: buffer
[3] = AUC (0 to infinity) in male Wistar-Han rat at 1.48 mg/kg, iv; format: ADME, organism-based; parameters: time infinity, dose 1.48 mg/kg, route intravenous; conditions: plasma
Method in brief: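 Jugular vein-cannulated male Wistar-Hannover rats (230-250 g), n = 3, fed ad libitum; 30 s tail-vein injection in 10% SEDDS:90% sterile dextrose, 1:1 propylene glycol:20 mM sodium phosphate (pH 7.4), or 10% propylene glycol:90% 20 mM sodium phosphate (pH 7.4). Blood via cannula to 24 h, K2EDTA plasma, LC-MS/MS against standard curve; non-compartmental AUC0-∞ by linear trapezoid rule.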

[4] = Terminal elimination half life in Wistar-Han rat at 10 mg/kg, po; format: ADME, organism-based; parameters: dose 10 mg/kg, route oral; conditions: in vivo, read-out: beta t1/2 (converted)
Method in brief: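 Male Wistar-Hannover rats (230–250 g, n = 3), jugular-cannulated, were fasted overnight and dosed by oral gavage. Vehicle depended on compound: SEDDS/water or propylene glycol/sodium phosphate pH 7.4. Blood was collected at 0.083–24 h into K2EDTA and the plasma analyzed by LC-MS/MS. Terminal half-life came from the non-compartmental ln-concentration slope.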

[5] = Tmax in male Wistar-Han rat at 10 mg/kg, po; format: ADME, organism-based; parameters: dose 10 mg/kg, route oral; conditions: in vivo
[6] = Cmax in male Wistar-Han rat at 10 mg/kg, po; format: ADME, organism-based; parameters: dose 10 mg/kg, route oral; conditions: in vivo
[7] = Drug excretion in male Wistar-Han rat urine; format: ADME; conditions: read-out: Drug excretion
[8] = Plasma clearance in male Wistar-Han rat at 1.48 mg/kg, iv; format: ADME, organism-based; parameters: dose 1.48 mg/kg, route intravenous
Method in brief: (§2)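 Jugular vein-cannulated male Wistar-Hannover rats (230-250 g; n = 3) given a 30 s tail-vein bolus in SEDDS/dextrose or propylene glycol/20 mM sodium phosphate (pH 7.4) vehicles. Blood sampled 0.03–24 h via cannula into K2EDTA. Plasma proteins precipitated, LC-MS/MS. Non-compartmental: CLp = dose/AUC0-∞ (linear trapezoid); Vdss; T1/2 = 0.693/terminal log-linear slope.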

[9] = Terminal elimination half life in Wistar-Han rat at 1.48 mg/kg, iv; format: ADME, organism-based; parameters: dose 1.48 mg/kg, route intravenous; conditions: in vivo, read-out: beta t1/2 (converted)
Method in brief: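 Jugular vein-cannulated male Wistar-Hannover rats (230–250 g, n = 3) received a tail-vein bolus over 30 s. Vehicle depended on compound: SEDDS/dextrose or propylene glycol/20 mM sodium phosphate pH 7.4. Blood was drawn at 0.03–24 h into K2EDTA and the plasma analyzed by LC-MS/MS. Non-compartmental analysis gave T1/2 = 0.693/|terminal ln-slope|.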

[10] = Volume of distribution at steady state in male Wistar-Han rat at 1.48 mg/kg, iv; format: ADME, organism-based; parameters: dose 1.48 mg/kg, route intravenous; conditions: in vivo, read-out: Vdss; method in brief: as §2
[11] = AUC (0 to infinity) in male Wistar-Han rat at 10 mg/kg, po; format: ADME, organism-based; parameters: time infinity, dose 10 mg/kg, route oral; conditions: plasma
Method in brief: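 Jugular vein-cannulated male Wistar-Hannover rats (230-250 g), n = 3, fasted overnight and fed after the 4 h sample; oral dosing in the i.v. formulations, except the SEDDS formulation used 90% water. Serial blood 0.083–24 h, K2EDTA plasma, LC-MS/MS against standard curve; non-compartmental AUC0-∞ by linear trapezoid rule.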

[12] = Apparent permeability from apical to basolateral side in human Caco2 cells by LC-MS/MS analysis; format: ADME, cell-based; conditions: Caco-2
[13] = Intrinsic clearance in rat liver microsomes by LC-MS/MS analysis; format: ADME; conditions: read-out: CLH; method in brief: as §1
[14] = Oral bioavailability in male Wistar-Han rat at 10 mg/kg; format: ADME, organism-based; conditions: in vivo
Method in brief: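 Male Wistar-Hannover rats (230-250 g, cannulated; n = 3) fasted overnight, fed after the 4 h sample, and dosed orally in the i.v. formulations or 10% SEDDS:90% water. Serial blood sampled 0.083–24 h into K2EDTA. Plasma measured by LC-MS/MS against a standard curve. Cmax and Tmax read from individual profiles; F = oral AUC0-∞ relative to i.v. AUC0-∞.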

Structure (SMILES)	CLint scaled [1]	logD [2]	also measured
CC(C)C[C@@H]1NC(=O)[C@H](Cc2ccc(O)cc2)N(C)C(=O)[C@H]2CCCN2C(=O)[C@H](CC(C)C)NC(=O)[C@H](C)N(C)C(=O)[C@@H](CC(C)C)N(C)C1=O (cyclo(L[dNMeL][NMeA]L[dP][NMeY]))	190 mL/min/kg	3.64	–
CC(C)C[C@@H]1NC(=O)[C@H](Cc2ccc(O)cc2)N(C)C(=O)[C@H]2CCCN2C(=O)[C@H](CC(C)C)NC(=O)[C@H](CCN2CCOCC2)N(C)C(=O)[C@@H](CC(C)C)N(C)C1=O (cyclo(L[dNMeL][NMeAbu(4-morpholino)]L[dP][NMeY]))	16 mL/min/kg	2.79	–
CC(C)C[C@@H]1NC(=O)[C@H](Cc2ccc(O)cc2)N(C)C(=O)[C@H]2CCCN2C(=O)[C@H](CC(C)C)NC(=O)[C@H](CC2CCCCC2)N(C)C(=O)[C@@H](CC(C)C)N(C)C1=O (cyclo(L[dNMeL][NMeCha]L[dP][NMeY]))	–	5.09	–
CC(C)C[C@@H]1NC(=O)[C@H](Cc2ccc(O)cc2)N(C)C(=O)[C@H]2CCCN2C(=O)[C@H](CC(C)C)NC(=O)[C@H](CC(=O)N2CCOCC2)N(C)C(=O)[C@@H](CC(C)C)N(C)C1=O (cyclo(L[dNMeL][NMeD](Morpholide)L[dP][NMeY]))	57 mL/min/kg	2.78	–
CC(C)C[C@@H]1NC(=O)[C@H](Cc2ccc(O)cc2)N(C)C(=O)[C@H]2CCCN2C(=O)[C@H](CC(C)C)NC(=O)[C@H](CC(=O)N2CCCCC2)N(C)C(=O)[C@@H](CC(C)C)N(C)C1=O (cyclo(L[dNMeL][NMeD](Piperidide)L[dP][NMeY]))	> 300 mL/min/kg	3.77	–
CC(C)C[C@@H]1NC(=O)[C@H](Cc2ccc(O)cc2)N(C)C(=O)[C@H]2CCCN2C(=O)[C@H](CC(C)C)NC(=O)[C@H](CC(=O)O)N(C)C(=O)[C@@H](CC(C)C)N(C)C1=O (cyclo(L[dNMeL][NMeD]L[dP][NMeY]))	< 8 mL/min/kg	0.477	AUC(0-inf) [3]: 441 ng·h/mL; half-life [4]: 284 min; Tmax [5]: 46.8 min; Cmax [6]: 17.3 ng/mL; dose excreted [7]: < 1%; clearance [8]: 56.4 mL/min/kg; half-life [9]: 21.5 min; Vd [10]: 0.36 L/kg; AUC(0-inf) [11]: 18.7 ng·h/mL; Papp A→B [12]: 0.36 ×10⁻⁶ cm/s; CLint scaled [13]: < 9 mL/min/kg; bioavailability [14]: 0.469%
CC(C)C[C@@H]1NC(=O)[C@H](Cc2ccc(O)cc2)N(C)C(=O)[C@H]2CCCN2C(=O)[C@H](CC(C)C)NC(=O)[C@H](Cc2ccccc2)N(C)C(=O)[C@@H](CC(C)C)N(C)C1=O (cyclo(L[dNMeL][NMeF]L[dP][NMeY]))	170 mL/min/kg	4.46	–
CC[C@H](C)[C@H]1C(=O)N[C@@H](CC(C)C)C(=O)N2CCC[C@@H]2C(=O)N(C)[C@@H](Cc2ccc(O)cc2)C(=O)N[C@@H](CC(C)C)C(=O)N(C)[C@H](CC(C)C)C(=O)N1C (cyclo(L[dNMeL][NMeI]L[dP][NMeY]))	> 300 mL/min/kg	–	–
